Consider seven molecules from ChEMBL document CHEMBL1133674, “A peptide prodrug approach for improving bisphosphonate oral absorption” (J Med Chem, 2000).

A short description of series [1]: Apical to basolateral fluxes across Caco-2 cell monolayers at 37 degree celsius was studied. Format: ADME, organism-based. To be noted: human, read-out: Permeability. The method, boiled down: (§1)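 Caco-2 monolayers (passage 46-48) grown on collagen-coated polycarbonate Transwell filters, 21-25 days after seeding at 80 000 cells/cm2; TEER checked the day before. Transport run in HBSS with 25 mM Hepes, pH 7.4, at 37 °C with stirring. Receiver sampled at intervals up to 4 h, radioactivity counted by scintillation. Papp = dQ/dt·1/(AC0), computed separately for bisphosphonate and Pro-Phe parts; mean ± SD.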

A short description of series [2]: (§2) Basolateral to apical fluxes across Caco-2 cell monolayers at 37 degree celsius was studied. To be noted: human, read-out: Permeability. Format: ADME, organism-based. The method, boiled down:
as §1

Series [3] in a line: Bioavailability by the ratios of 14C p.o. /14C i.v. accumulated in urine at 24 hr (dose 10 mg/kg p.o.). To be noted: eutheria, in vivo, po. It counts as ADME, organism-based. The method, boiled down:
(§3)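 Male Sabra rats, housed in metabolic cages, fasted overnight, dosed by stomach tube at 10 mg/kg bisphosphonate equivalent (n = 6). A 1 mg/kg iv jugular-cannula group served as reference. 14C in tibia or urine measured at 24 h by sample-oxidizer combustion and scintillation counting. F = (amount po × Div)/(amount iv × Dpo) × 100.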

Series [4] can be described thus: Bioavailability by the ratios of 14C p.o. /14C i.v. accumulated in bone at 24 hr (dose 10 mg/kg p.o.). It counts as ADME, organism-based, Bone element. To be noted: eutheria, in vivo, po. An outline of the steps:
as §3

A short description of series [5]: (§4) Inhibition of HAP dissolution was determined […] at 0.048 mM concentration *: p<0.05. Further details: scale not given: the % may be the effect or the level left. To be noted: 48 µM. An outline of the steps:
(§5)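 Hydroxyapatite tablets (300 mg, 10 mm), wax-coated so that one face is exposed, were stirred overnight at 37 °C in drug solution (240 or 48 µM in Tris, pH 7.4). They were then moved to acetate buffer, pH 5, at 37 °C. Dissolved calcium was read by atomic absorption at timed points, with the medium replenished after each sample.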

A short description of series [6]: Inhibition of HAP dissolution was determined in […] at 0.24 mM concentration *: p<0.05. To be noted: 240 µM. Further details: scale not given: the % may be the effect or the level left. An outline of the steps:
as §5

Series [7] can be described thus: Inhibition of HAP formation, by the compound (1.0 mM) absorbed, was obtained in vitro studies.*: p<0.05. To be noted: 1000 µM. The method, boiled down:
(§6)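 HAP precipitation was run with calcium 3.87 mM and phosphate 2.32 mM (Ca/PO4 1.67) in 0.05 M Tris, pH 7.4. Compound (0.1 or 1 mM) was dissolved in the phosphate solution. After 24 h incubation, filtrate calcium was measured by atomic absorption spectroscopy.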

Series [8] can be described thus: Inhibition of HAP formation, by the compound (0.1 mM) absorbed, was obtained in vitro studies.*: p<0.05. To be noted: 100 µM. The method, boiled down:
as §6

Series [9] is filed under the species Homo sapiens. Described as §2. It counts as ADME, organism-based. The method, boiled down: as §1
Series [10] is described as follows: as §4. To be noted: 48 µM. The method, boiled down:
as §5

Series [11] is described as follows: Inhibition of HAP dissolution was determined […] at 0.24 mM concentration *: p<0.05. To be noted: 240 µM. An outline of the steps:
as §5

Residues, ends and D or L forms follow the SMILES beside them.

`OC[C@@H](O)[C@@H](O)[C@H](O)[C@H](O)CO` [MANNITOL]: the Papp A→B in series [1] was 0.26 ×10⁻⁶ cm/s. Further, the Papp B→A in series [2] is 0.22 ×10⁻⁶ cm/s.

Take `NCCC(O)(P(=O)(O)O)P(=O)(O)O` [PAMIDRONIC ACID]: the Bioavailability is on record as 1.74% in series [3] and 0.44% in series [4]. For the same molecule, in [1], the Papp A→B was 0.05 ×10⁻⁶ cm/s. Further, the Papp B→A in series [2] was 0.04 ×10⁻⁶ cm/s. Also, the Control in series [5] amounted to 79.4%; in series [6] it was 55.7%. The Initial concentration turned out to be 46.9% in series [7] and 63.8% in series [8].

With `O=C(N[C@@H](Cc1ccccc1)C(=O)NCCCC(O)(P(=O)(O)O)P(=O)(O)O)[C@@H]1CCCN1` (stereo in doubt; form 1), the Bioavailability in series [3] is listed as 3.1%; in series [4], 1.74%. In addition, the Papp A→B in series [1] came to 0.23 ×10⁻⁶ cm/s. Besides, in series [9], the Permeability was found to be 0.16 ×10⁻⁶ cm/s.

With `O=C(N[C@@H](Cc1ccccc1)C(=O)NCCCC(O)(P(=O)(O)O)P(=O)(O)O)[C@@H]1CCCN1` (stereo in doubt; form 2), the Papp A→B in series [1] worked out at 1.03 ×10⁻⁶ cm/s. The same molecule came in with a Permeability in series [9] of 0.55 ×10⁻⁶ cm/s.

Regarding `O=C(N[C@@H](Cc1ccccc1)C(=O)NCCC(O)(P(=O)(O)O)P(=O)(O)O)[C@@H]1CCCN1` (stereo in doubt; form 1), the Papp A→B in series [1] turned out to be 0.5 ×10⁻⁶ cm/s. For the same molecule, in series [9], the Permeability turned out to be 0.41 ×10⁻⁶ cm/s.

In the case of `O=C(O)[C@H](Cc1ccccc1)NC(=O)[C@@H]1CCCN1` (H-Pro-Phe-OH), the Papp A→B in series [1] is 2.29 ×10⁻⁶ cm/s. Also, in [2], the Papp B→A is 1.14 ×10⁻⁶ cm/s.

For orientation: Inhibition means how much of the control response was suppressed. As to `O=C(N[C@@H](Cc1ccccc1)C(=O)NCCC(O)(P(=O)(O)O)P(=O)(O)O)[C@@H]1CCCN1` (stereo in doubt; form 2), the Bioavailability in series [3] is listed as 3.17%; in series [4], 1.65%. Further, in [1], the Papp A→B came out at 0.11 ×10⁻⁶ cm/s. The same molecule registered a Permeability in series [9] of 0.09 ×10⁻⁶ cm/s. In addition, the Inhibition is on record as 79.4% in [10] and 59.1% in [11]. Also, the Initial concentration in series [7] was found to be 40.5%; in [8], 83.8%.
